# Experimental data taken from ChEMBL document CHEMBL5661964, “Selective in vivo and in vitro effects of a small molecule inhibitor of cyclin-dependent kinase 4” (J Natl Cancer Inst, 2001).
# Columns and labels:
# HCT-116 = experiment: Induction of cell cycle arrest in human HCT-116 cells assessed as number of cells at G0/G1 phase at 5 uM after 24 hrs in presence of 10% serum by flow cytometry analysis (reference value: 49.5%); format: functional
# Summary of the method: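 HCT116 cells in McCoy's 5A were serum-starved 72 h in 0.1% serum, then released for 24 h into 10% serum with or without compound. They were fixed in 70% ethanol, RNase-treated (3 mg/mL, 30 min, 37 °C) and stained with 50 μg/mL propidium iodide. Flow cytometry on FL-2 area with doublet gating gave the percentages in sub-G1, G0/G1, S and G2/M.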
# [1] = biological target: Insulin-like growth factor 1 receptor (Homo sapiens, UniProt P08069); experiment: Inhibition of GST-tagged human IGF-1R expressed in baculovirus infected Sf9 cells using tyrosine-containing peptide substrate in presence of ATP
# U2OS [2] = experiment: Induction of cell cycle arrest in human U2OS cells assessed as percentage of cells at G2/M phase, cells were released from mimosine block prior to compound addition at 10 uM after 38 hrs by flow cytometry analysis (reference value: 32.3%); format: functional
# MRC5 [3] = experiment: Induction of cell cycle arrest in human MRC5 cells assessed as number of cells at G2/M phase at 10 uM after 24 hrs in presence of 10% serum by flow cytometry analysis (reference value: 14.9%); format: functional
# U2OS [4] = experiment: Induction of cell cycle arrest in human U2OS cells expressing pRb negative assessed as percentage of cells at S phase at 5 uM after 24 hrs by flow cytometry analysis (reference value: 30.3%); format: functional
# NIH3T3 [5] = experiment: Induction of cell cycle arrest in mouse NIH3T3 cells expressing pRb assessed as percentage of cells at S phase at 10 uM after 24 hrs by flow cytometry analysis (reference value: 12.2%); format: functional
# MRC5 [6] = experiment: Induction of cell cycle arrest in human MRC5 cells assessed as number of cells at SubG1 phase at 5 uM after 24 hrs in presence of 10% serum by flow cytometry analysis (reference value: 4.9%); format: functional
# Insulin receptor = Insulin receptor (Homo sapiens, UniProt P06213); experiment: Inhibition of GST-tagged human Insulin receptor expressed in baculovirus infected Sf9 cells using tyrosine-containing peptide substrate in presence of ATP
# NIH3T3 [7] = experiment: Induction of cell cycle arrest in mouse NIH3T3 cells expressing pRb-negative assessed as percentage of cells at S phase at 5 uM after 24 hrs by flow cytometry analysis (reference value: 20%); format: functional
# Summary of the method: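 Congenic NIH3T3 line with homozygous Rb deletion, grown at 37 °C in 5% CO2 in high-glucose DMEM with 10% FCS. Asynchronous cells were seeded at 7.5 × 10^4 cells/mL, grown 24 h, then treated 24 h (compound added from 100× stocks in 10% DMSO). Cells were ethanol-fixed, treated with RNase and stained with propidium iodide; FL-2 area was measured with single-event gating. Run at least twice.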
# Chain of Insulin-like growth factor 1 receptor (P08069 31-736 limits assumed): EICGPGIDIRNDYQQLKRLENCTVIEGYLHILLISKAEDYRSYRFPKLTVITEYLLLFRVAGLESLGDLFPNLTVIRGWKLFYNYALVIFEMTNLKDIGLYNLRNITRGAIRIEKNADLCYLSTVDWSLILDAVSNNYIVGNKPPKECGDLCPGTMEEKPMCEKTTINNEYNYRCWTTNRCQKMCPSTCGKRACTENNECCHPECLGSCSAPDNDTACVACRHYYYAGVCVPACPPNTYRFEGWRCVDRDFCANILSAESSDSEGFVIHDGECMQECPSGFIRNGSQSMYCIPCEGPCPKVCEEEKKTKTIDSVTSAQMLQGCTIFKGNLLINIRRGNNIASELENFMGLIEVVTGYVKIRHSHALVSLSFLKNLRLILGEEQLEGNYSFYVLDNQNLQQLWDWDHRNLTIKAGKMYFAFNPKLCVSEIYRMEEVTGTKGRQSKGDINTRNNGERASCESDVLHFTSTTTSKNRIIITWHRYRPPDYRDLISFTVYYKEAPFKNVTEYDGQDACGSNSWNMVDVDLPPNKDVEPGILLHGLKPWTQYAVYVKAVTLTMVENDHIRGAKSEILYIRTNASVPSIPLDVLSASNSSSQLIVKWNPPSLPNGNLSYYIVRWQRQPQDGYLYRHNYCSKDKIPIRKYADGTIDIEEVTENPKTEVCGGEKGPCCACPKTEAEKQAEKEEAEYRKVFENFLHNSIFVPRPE
# Chain of Insulin-like growth factor 1 receptor (P08069 741-1367 limits assumed): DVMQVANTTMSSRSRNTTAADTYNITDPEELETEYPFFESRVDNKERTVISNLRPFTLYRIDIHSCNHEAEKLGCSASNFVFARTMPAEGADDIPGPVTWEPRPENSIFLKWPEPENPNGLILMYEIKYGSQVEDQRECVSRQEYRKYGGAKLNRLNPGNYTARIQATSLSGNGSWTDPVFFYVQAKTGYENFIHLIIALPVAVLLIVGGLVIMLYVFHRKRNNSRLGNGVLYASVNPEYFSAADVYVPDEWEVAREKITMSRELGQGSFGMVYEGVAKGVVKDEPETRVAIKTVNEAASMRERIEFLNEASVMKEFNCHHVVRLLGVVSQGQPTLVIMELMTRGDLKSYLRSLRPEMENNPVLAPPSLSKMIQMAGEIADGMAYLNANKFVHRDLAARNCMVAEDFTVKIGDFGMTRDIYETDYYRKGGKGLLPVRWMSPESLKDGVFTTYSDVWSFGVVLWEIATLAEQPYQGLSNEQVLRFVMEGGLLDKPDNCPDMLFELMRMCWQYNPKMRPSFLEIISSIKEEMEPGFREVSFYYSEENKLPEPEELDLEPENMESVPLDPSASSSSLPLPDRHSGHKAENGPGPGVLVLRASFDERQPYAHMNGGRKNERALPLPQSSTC
# Chain of Insulin receptor (P06213 28-758 limits assumed): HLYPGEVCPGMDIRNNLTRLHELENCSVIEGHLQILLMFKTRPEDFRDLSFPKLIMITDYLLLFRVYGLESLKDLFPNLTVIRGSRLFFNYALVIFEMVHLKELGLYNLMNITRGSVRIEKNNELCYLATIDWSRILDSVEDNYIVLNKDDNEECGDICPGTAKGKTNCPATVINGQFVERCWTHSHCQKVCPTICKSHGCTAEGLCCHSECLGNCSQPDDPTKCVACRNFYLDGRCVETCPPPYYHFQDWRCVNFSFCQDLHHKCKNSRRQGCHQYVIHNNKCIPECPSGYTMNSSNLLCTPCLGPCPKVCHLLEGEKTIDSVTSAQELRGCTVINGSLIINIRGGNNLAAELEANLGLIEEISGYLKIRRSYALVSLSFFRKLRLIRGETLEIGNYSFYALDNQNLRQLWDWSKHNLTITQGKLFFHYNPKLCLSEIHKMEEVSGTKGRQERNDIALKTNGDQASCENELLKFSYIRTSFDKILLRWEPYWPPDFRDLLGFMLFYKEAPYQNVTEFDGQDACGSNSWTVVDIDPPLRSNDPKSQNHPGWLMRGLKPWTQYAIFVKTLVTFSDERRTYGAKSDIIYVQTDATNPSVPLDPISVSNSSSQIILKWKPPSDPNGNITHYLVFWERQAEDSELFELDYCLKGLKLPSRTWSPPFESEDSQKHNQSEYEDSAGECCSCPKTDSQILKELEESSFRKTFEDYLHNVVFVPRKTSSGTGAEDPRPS
# Chain of Insulin receptor (P06213 763-1382 limits assumed): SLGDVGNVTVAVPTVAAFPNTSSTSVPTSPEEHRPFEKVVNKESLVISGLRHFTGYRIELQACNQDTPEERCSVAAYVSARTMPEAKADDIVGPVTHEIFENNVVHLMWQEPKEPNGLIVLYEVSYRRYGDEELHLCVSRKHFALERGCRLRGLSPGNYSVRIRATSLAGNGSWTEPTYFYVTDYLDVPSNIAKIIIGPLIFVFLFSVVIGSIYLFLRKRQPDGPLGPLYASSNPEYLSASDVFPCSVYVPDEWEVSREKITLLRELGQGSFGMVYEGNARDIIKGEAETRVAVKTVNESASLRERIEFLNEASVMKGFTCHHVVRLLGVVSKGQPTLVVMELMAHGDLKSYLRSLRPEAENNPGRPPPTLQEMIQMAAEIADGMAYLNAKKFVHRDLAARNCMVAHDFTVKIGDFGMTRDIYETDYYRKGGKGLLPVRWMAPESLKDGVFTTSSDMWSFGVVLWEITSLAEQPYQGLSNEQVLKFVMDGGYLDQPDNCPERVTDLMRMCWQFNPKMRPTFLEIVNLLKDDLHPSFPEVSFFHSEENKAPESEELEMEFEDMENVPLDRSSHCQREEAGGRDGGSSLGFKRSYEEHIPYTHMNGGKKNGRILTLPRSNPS
structure (smiles),measurement,setting,value
CCNc1cc(N[C@H]2CC[C@H](O)CC2)nc(Nc2ccc3c(ccn3Cc3ccccc3)c2)n1,Activity,HCT-116,62.5%
same,IC50,[1],> 10 µM
same,Activity,U2OS [2],13.9%
same,Activity,MRC5 [3],4.5%
same,Activity,U2OS [4],26.3%
same,Activity,NIH3T3 [5],3.1%
same,Activity,MRC5 [6],7.4%
same,IC50,Insulin receptor,> 10 µM
same,Activity,NIH3T3 [7],9.1%
